A short description of test [1]: Her2 expression decrease, cell viability multiplex – SKBR3 breast tumor cells, AlphaScreen, ATP viability, primary screen (AID 461;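 active means Her2 level under about 52% in both replicate screens, with viability over 70% of control, limit read from the data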;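 on Her2 level: lower value means less Her2 protein in the cells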;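 on viability: percent of carrier control wells set as 100% viability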). The settings on record: SKBR3 Her2 protein level, 18-24 h, measured here: SKBR3 viability, ATP luminescence, at 10 µM. In general terms: Bead proximity is the source of the signal in Alpha formats.
The target of test [2] is Receptor tyrosine-protein kinase erbB-2 (Homo sapiens) (UniProt P04626). The description is as above. The settings on record: 18-24 h, at 10 µM, stronger effect = lower value.
The nature of test [3]: reduced viability of SK-BR-3 breast cancer cells – cell-based, 24 h, human, pilot screen (AID 572;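 active means viability at or below 10% of carrier control in both of two separate runs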;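 further: compound exposure lasted between 18 and 24 h rather than exactly 24 h; 100% = carrier-treated control wells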). To be noted: SK-BR-3 viability, CellTiter-Glo luminescence, at 10 µM, stronger effect = lower value. (Cellular ATP, detected with luciferase, serves as a proxy for viable cell number.)
The nature of test [4]: HUVEC growth inhibition – cell-based, human, primary screen (AID 575;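 active means viability at or below 30% in both replicate assays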;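 further: 100% = median of untreated cell wells with 0.1% DMSO on each plate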). The settings on record: HUVEC proliferation, CellTiter-Glo luminescence, 72 h; at 10 µM; stronger effect = lower value. Summed up:
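Test system: primary human umbilical vein endothelial cells; medium: endothelial basal medium with 2% FBS plus growth supplements; dosing: 10 µM compound only; times: 72 h treatment at 37 °C; signal: CTG luminescence; read-out: % viability relative to median vehicle-well signal on each plate; control set: vehicle and MePR control wells; plate: 384-well, collagen-coated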

A short description of test [5]: H69AR cell proliferation blockers – human, duplicate replicates, primary screen (AID 580).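 Further: 100% = mean luminescence of untreated wells and 0% = no signal.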 The settings on record: H69AR lung tumor cells viability, ATP luminescence, 72 h; at 10 µM; stronger effect = lower value.
Test [6] in a line: MRP1 drug-resistance reversers in H69AR cells – cell-based, doxorubicin co-treatment, pilot screen (AID 601;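 active means viability loss from added drug above about 55%, and viability with drug at most 40%, in both replicates, limit read from the data, passing the limit was not always enough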). To be noted: CellTiter-Glo, 72 h, at 10 µM; for differential viability (reversal): stronger effect = higher value.
Test [7] in a line: yeast transport mutant growth inhibition pilot in 384-well plates, post-Golgi transport modulator project (AID 636; in the data active means inhibition above about 31%). To be noted: absorbance 615 nm, about 18 h, stronger effect = higher value.
Test [8] can be described thus: growth suppression of yeast trafficking mutant, preliminary HTS, modulators of trafficking downstream of Golgi apparatus project, 1536-format plate, OD 615 nm (AID 637; in the data active means inhibition above about 30%). The settings on record: yeast transport mutant growth, absorbance 615 nm, 18 h; stronger effect = higher value.
The mark [9] stands for this setting: H69AR cells + 2 uM doxorubicin, measured here: viability with 2 uM doxorubicin, stronger effect = lower value.
[10] abbreviates: H69AR cells, compound alone cytotoxicity.

The results in this text go back to PubChem BioAssay.

The source made the active and inactive calls.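 How the source made its calls, unless noted: active means viability at or under a set limit in both replicates, limit being median viability minus 3 SD (cut at about 48% in these data, passing the limit was not always enough); inconclusive means at or under the limit in just one replicate; inactive means at or above the limit in both replicates.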

Sequence of Receptor tyrosine-protein kinase erbB-2 (Homo sapiens) (P04626 whole entry, looked up): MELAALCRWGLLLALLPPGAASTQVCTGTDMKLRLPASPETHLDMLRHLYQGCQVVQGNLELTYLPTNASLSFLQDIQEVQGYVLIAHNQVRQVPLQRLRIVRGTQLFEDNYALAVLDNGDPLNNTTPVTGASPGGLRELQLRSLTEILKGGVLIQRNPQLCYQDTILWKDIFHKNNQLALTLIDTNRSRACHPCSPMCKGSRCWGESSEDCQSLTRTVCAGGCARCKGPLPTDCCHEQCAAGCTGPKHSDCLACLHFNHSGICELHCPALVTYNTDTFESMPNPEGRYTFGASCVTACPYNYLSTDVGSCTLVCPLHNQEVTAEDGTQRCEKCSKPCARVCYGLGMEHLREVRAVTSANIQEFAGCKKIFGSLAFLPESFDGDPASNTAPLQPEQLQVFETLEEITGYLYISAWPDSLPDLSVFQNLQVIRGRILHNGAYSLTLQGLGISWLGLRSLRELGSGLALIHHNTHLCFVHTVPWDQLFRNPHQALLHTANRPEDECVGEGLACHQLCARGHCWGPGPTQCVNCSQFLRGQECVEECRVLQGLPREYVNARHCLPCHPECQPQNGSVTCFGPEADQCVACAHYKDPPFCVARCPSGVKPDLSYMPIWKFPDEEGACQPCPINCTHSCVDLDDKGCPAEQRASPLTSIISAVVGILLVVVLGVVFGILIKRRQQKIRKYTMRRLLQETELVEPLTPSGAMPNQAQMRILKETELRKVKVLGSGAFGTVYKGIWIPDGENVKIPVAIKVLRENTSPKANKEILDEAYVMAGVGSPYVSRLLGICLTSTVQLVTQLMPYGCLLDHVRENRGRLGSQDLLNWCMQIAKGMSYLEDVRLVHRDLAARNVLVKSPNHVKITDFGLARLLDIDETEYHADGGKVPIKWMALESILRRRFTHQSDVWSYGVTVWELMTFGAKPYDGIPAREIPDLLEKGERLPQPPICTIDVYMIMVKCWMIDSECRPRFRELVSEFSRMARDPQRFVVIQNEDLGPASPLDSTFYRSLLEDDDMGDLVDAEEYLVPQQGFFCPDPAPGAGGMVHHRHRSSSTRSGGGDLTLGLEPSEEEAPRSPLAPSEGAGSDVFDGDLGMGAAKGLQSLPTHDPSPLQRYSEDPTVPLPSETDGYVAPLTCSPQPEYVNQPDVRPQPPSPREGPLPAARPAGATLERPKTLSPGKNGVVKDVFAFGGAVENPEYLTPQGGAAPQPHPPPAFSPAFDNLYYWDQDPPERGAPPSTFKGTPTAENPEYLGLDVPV

As usually defined, the viability is a read-out of living cells in per cent, often relative to untreated cells. As a reminder, the inhibition is the change of the read-out against control, counted positive when it falls. Turning to `O=C(Nc1cccc2ccccc12)c1cnccn1`, the viability in test [1] was 82%; in test [3], 82% (inactive); in test [4], 92.3% (inactive); in test [5], 95% (inactive); in test [6] (setting [9]) it was 82.5%; in test [6] (setting [10]), 95%. Further, the Her2 level in test [2] was 88.5% (inactive). Further, the differential viability (reversal) in test [6] (H69AR cells + 2 uM doxorubicin) was 12.5% (inactive). The inhibition in test [7] was -7.53% (inactive); in test [8], -1.59% (inactive).

As for `O=C(Nc1cccnc1)c1ccc2c(c1)OCO2`, the viability in test [1] was 119%; in test [3], 119% (inactive); in test [4], 99.6% (inactive); in test [5], 97.7% (inactive); in test [6] (setting [9]), 83.9%; in test [6] (setting [10]), 97.7%. For the same compound, the Her2 level in test [2] was 121% (inactive). Moreover, the differential viability (reversal) in test [6] (H69AR cells + 2 uM doxorubicin) is 13.8% (inactive). The inhibition is -5.33% (inactive) in test [7] and 9.84% (inactive) in test [8].

In the case of `CCOC(=O)c1oc2ccccc2c1CSc1nnnn1-c1ccc(C)cc1`, the viability is 94.5% in test [1]; 94.5% (inactive) in test [3]; 83.2% (inactive) in test [4]; 69.3% (inactive) in test [5]; 88% in test [6] (setting [9]); 69.3% in test [6] (setting [10]). The Her2 level in test [2] was 99% (inactive). In addition, in test [6] (H69AR cells + 2 uM doxorubicin), the differential viability (reversal) was -18.7% (inactive). In addition, the results for the inhibition in test [7] and in test [8] were 2.08% (inactive) and -6.98% (inactive), respectively.

`CC(=O)Nc1ccc(Oc2ccc3nc(C)[nH]c3c2)cc1`: the viability was 97.5% in test [1]; 97.5% (inactive) in test [3]; 113% (inactive) in test [4]; 95.4% (inactive) in test [5]; 105% in test [6] (setting [9]); 95.4% in test [6] (setting [10]). For the same compound, the Her2 level in test [2] was 93.5% (inactive). Further, in test [6] (H69AR cells + 2 uM doxorubicin), the differential viability (reversal) is -9.67% (inactive). Besides, the figures for the inhibition in test [7] and in test [8] were -6.58% (inactive) and -10.3% (inactive), respectively.

Take `Cc1c(=O)n(OCc2ccccn2)c2ccccc2[n+]1[O-]`: the viability was 84% in test [1]; 84% (inactive) in test [3]; 105% (inactive) in test [4]; 94.2% (inactive) in test [5]; 86% in test [6] (setting [9]); 94.2% in test [6] (setting [10]). Further, the Her2 level in test [2] is 76% (inactive). Besides, the differential viability (reversal) in test [6] (H69AR cells + 2 uM doxorubicin) is 8.18% (inactive). Moreover, the inhibition in test [7] is -5.92% (inactive); in test [8], -1.27% (inactive).

Take `CCOC(=O)N1CCN(c2c(N3CCN(c4ccccc4OC)CC3)c(=O)c2=O)CC1`: the viability in test [1] was 94.5%; in test [3] it was 94.5% (inactive); in test [4] it was 109% (inactive); in test [5], 84.2% (inactive); in test [6] (setting [9]) it was 75.5%; in test [6] (setting [10]), 84.2%. In addition, the Her2 level in test [2] is 104% (inactive). Further, in test [6] (H69AR cells + 2 uM doxorubicin), the differential viability (reversal) was 8.68% (inactive). Further, the inhibition was -4% (inactive) in test [7] and -7.38% (inactive) in test [8].

`COc1ccc(Cn2c(CCCO)nc3ccccc32)cc1OC`: the viability in test [1] was 98.5%; in test [3] it was 98.5% (inactive); in test [4], 105% (inactive); in test [5], 102% (inactive); in test [6] (setting [9]), 88%; in test [6] (setting [10]) it was 102%. The Her2 level in test [2] is 97.5% (inactive). The differential viability (reversal) in test [6] (H69AR cells + 2 uM doxorubicin) was 14.2% (inactive). Also, the inhibition in test [7] is -7.67% (inactive); in test [8] it was -3.17% (inactive).

Take `Cc1ccc(Cn2c(C(=O)NCCCN3CCOCC3)cc3sccc32)cc1`: the viability in test [1] was 84.5%; in test [3] it was 84.5% (inactive); in test [4], 63.6% (inactive); in test [5], 77.6% (inactive); in test [6] (setting [9]) it was 81.1%; in test [6] (setting [10]) it was 77.6%. The Her2 level in test [2] is 76.5% (inactive). Moreover, in test [6] (H69AR cells + 2 uM doxorubicin), the differential viability (reversal) is -3.47% (inactive). The inhibition is -3.16% (inactive) in test [7] and -1.27% (inactive) in test [8].

Take `CCn1c(=O)cc(OCC(=O)Nc2cc(C)ccn2)c2ccccc21`: the viability was 80% in test [1]; 80% (inactive) in test [3]; 73.9% (inactive) in test [4]; 86.4% (inactive) in test [5]; 89.7% in test [6] (setting [9]); 86.4% in test [6] (setting [10]). In addition, in test [2], the Her2 level is 77% (inactive). Also, in test [6] (H69AR cells + 2 uM doxorubicin), the differential viability (reversal) is -3.33% (inactive). The inhibition was -2.89% (inactive) in test [7] and -0.55% (inactive) in test [8].

For the compound `CCCN(CCC)S(=O)(=O)c1ccc(NS(C)(=O)=O)cc1`, the viability in test [1] is 110%; in test [3], 110% (inactive); in test [4], 98.2% (inactive); in test [5], 105% (inactive); in test [6] (setting [9]), 99%; in test [6] (setting [10]), 105%. Moreover, the Her2 level in test [2] is 124% (inactive). Also, the differential viability (reversal) in test [6] (H69AR cells + 2 uM doxorubicin) was 6.41% (inactive). Also, the inhibition in test [7] was -1.18% (inactive); in test [8], -5.83% (inactive).

`CCCCCCC(C)n1[nH]c(=O)c2c(C)cc(=O)[nH]c21` (stereo not given): the viability in test [1] was 89.5%; in test [3], 89.5% (inactive); in test [4], 77.7% (inactive); in test [5], 94.2% (inactive); in test [6] (setting [9]), 98.6%; in test [6] (setting [10]), 94.2%. Besides, the Her2 level in test [2] is 107% (inactive). The differential viability (reversal) in test [6] (H69AR cells + 2 uM doxorubicin) was -4.37% (inactive). Also, the values for the inhibition in test [7] and in test [8] were -1.73% (inactive) and -7.54% (inactive), respectively.

Regarding `O=C(CSc1nnc(-c2ccc(Br)o2)n1Cc1ccccc1)c1ccccc1F`, the viability in test [1] is 81.5%; in test [3], 81.5% (inactive); in test [4], 86.3% (inactive); in test [5], 64.7% (inactive); in test [6] (setting [9]), 75.9%; in test [6] (setting [10]), 64.7%. In test [2], the Her2 level is 91% (inactive). In addition, the differential viability (reversal) in test [6] (H69AR cells + 2 uM doxorubicin) is -11.2% (inactive). The results for the inhibition in test [7] and in test [8] were 3.11% (inactive) and -2.13% (inactive), respectively.

For the compound `C=CCn1c(SCC(=O)c2ccc(OC)cc2)nnc1C(C)NC(=O)c1cccs1` (stereo not given), the viability in test [1] is 102%; in test [3], 102% (inactive); in test [4], 90.9% (inactive); in test [5] it was 87% (inactive); in test [6] (setting [9]), 92.4%; in test [6] (setting [10]), 87%. In test [2], the Her2 level was 88.5% (inactive). The differential viability (reversal) in test [6] (H69AR cells + 2 uM doxorubicin) was -5.4% (inactive). Besides, the inhibition in test [7] was -0.26% (inactive); in test [8], 7.67% (inactive).

Consider `CCCCOc1cc(=O)[nH]c(=O)[nH]1`, for which the viability in test [1] is 108%; in test [3], 108% (inactive); in test [4], 95.2% (inactive); in test [5], 102% (inactive); in test [6] (setting [9]), 93.4%; in test [6] (setting [10]), 102%. The Her2 level in test [2] was 99% (inactive). Further, the differential viability (reversal) in test [6] (H69AR cells + 2 uM doxorubicin) is 8.32% (inactive). Also, the values for the inhibition in test [7] and in test [8] were -2.11% (inactive) and -7.33% (inactive), respectively.

With `COc1cc(N2C(=O)CSC23C(=O)Nc2ccccc23)cc(OC)c1OC` (stereo not given), the viability in test [1] is 95.5%; in test [3], 95.5% (inactive); in test [4] it was 79.7% (inactive); in test [5], 95.7% (inactive); in test [6] (setting [9]) it was 87.8%; in test [6] (setting [10]), 95.7%. Besides, the Her2 level in test [2] was 105% (inactive). In addition, the differential viability (reversal) in test [6] (H69AR cells + 2 uM doxorubicin) is 7.86% (inactive). The figures for the inhibition in test [7] and in test [8] were -1.97% (inactive) and -5.81% (inactive), respectively.
